Experimental data from paper PMC2909360 (Molecular microbiology, 2010).

Legend:
[1] = biological target: purified bovine cathepsin B (Bos taurus, UniProt P07688); assay: Inhibition of cathepsin B, fluorogenic substrate assay; format: biochemical
Method in brief: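 Pre-incubated 10 min at room temperature with increasing inhibitor concentrations, then Z-Leu-Arg-AMC added (0.25 mM final) at 30°C. Linear hydrolysis rate read for 20 min (ex 365/em 450 nm). Triplicates, mean ± SEM. IC50 from activity loss.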

[2] = system: calpain; assay: Inhibition of calpain; format: biochemical; details: data not shown

inhibition of cathepsin B (in words) [1]: targets also cathepsin B
SMILES: CC(C)C[C@H](NC(=O)N1CCOCC1)C(=O)N[C@H](/C=C/S(=O)(=O)c1ccccc1)CCc1ccccc1 [LHVS, Morpholinurea-leucine-homophenylalanine-vinylsulfone-phenyl, reference compound]
inhibition of calpain (in words) [2]: targets
